Laboratory results published in ChEMBL document CHEMBL2346643, “Semisynthetic studies identify mitochondria poisons from botanical dietary supplements--geranyloxycoumarins from Aegle marmelos” (Bioorg Med Chem, 2013).
pIC50: −log10 of the molar value. Active and inactive are the calls of the source. The calls are words filed in the database; no cut-off is given here.

Columns and labels:
T47D [1] = test: Inhibition of mitochondrial ETC complex 1 in human T47D cells assessed as inhibition of oxygen consumption at 30 uM after 5 to 10 mins by Clarke-type electrode analysis; type: cell-based
Outline: (§1)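 For acute exposure, intact T47D cells received compound at 3, 10 or 30 μM for 5–10 min. Oxygen consumption was then measured with a Clarke-type electrode, with rotenone at 1–100 nM as control. Results are % inhibition of the untreated rate, averaged over two independent experiments with deviation from the average.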

[2] = biological target: T1, Mitochondrial complex I (NADH dehydrogenase) (Homo sapiens) (UniProt P03923+O95299+O00217+P03901+P56556+P03886+O95139+O00483+Q86Y39+P17568+P03891+O75306+P03915+P51970+O43674+P03905+P03897+O14561+O15239+O43181+O43676+O43677+O43678+O43920+O75251+O75380+O75438+O75489+O95167+O95168+O95169+O95178+O95182+O95298+O96000+P19404+P28331+P49821+P56181+Q16718+Q16795+Q8N183+Q9BU61+Q9NRX3+Q9NX14+Q9P032+Q9P0J0+Q9UI09+Q9Y375+Q9Y6M9); test: Inhibition of mitochondrial ETC complex 1 in human T47D cells assessed as inhibition of 1% O2-induced HIF1 activation at 30 uM incubated for 30 mins prior to 1% O2-challenge measured after 16 hrs by luciferase reporter assay; type: cell-based
Outline: (§2)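 pHRE-luc reporter transfected T47D cells were exposed for 16 h to hypoxia (1% O2) or to chemical hypoxia (10 μM 1,10-phenanthroline) in the presence of compound. The highest concentration tested was 30 μM. Luciferase signal was expressed as % inhibition of the induced control. IC50 and 95% CI came from one representative concentration-response experiment run in triplicate. Cycloheximide at 10 μM served as control.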

T47D [3] = test: Inhibition of mitochondrial ETC complex 1 in human T47D cells assessed as inhibition of oxygen consumption at 10 uM after 2 hrs by Clarke-type electrode analysis; type: cell-based
Outline: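 T47D cells were pretreated with 10 μM compound, or 0.01 μM rotenone, for 2 h. Cells were then detached and washed, and the oxygen consumption rate was measured with a Clarke-type electrode. Results are % inhibition relative to untreated controls.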

MDA-MB-231 = test: Antiproliferative activity against human MDA-MB-231 cells at 1 to 10 uM after 48 hrs by SRB assay; type: functional, cell-based
Outline: (§3)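 T47D or MDA-MB-231 breast tumor cells were exposed to 1, 3, 10 and 30 μM for 48 h or 144 h (6 d). For the 6 d exposure, medium was replaced after 3 days with fresh medium containing compound. Stocks were 4 mM in 2-propanol, with final solvent below 0.75%. Viability was measured by sulforhodamine B and expressed as % inhibition of the untreated control: [1−(OD treated/OD control)]×100.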

[4] = biological target: Mitochondrial complex I (NADH dehydrogenase); test: Inhibition of mitochondrial ETC complex 1 in human T47D cells assessed as inhibition of 1,10-phenanthroline-induced HIF1 activation incubated for 30 mins prior to 1,10-phenanthroline-challenge measured after 16 hrs by luciferase reporter assay; type: cell-based; outline: as §2
[5] = biological target: T1, Mitochondrial complex I (NADH dehydrogenase) (Homo sapiens); test: Inhibition of mitochondrial ETC complex 1 in human T47D cells assessed as inhibition of 1,10-phenanthroline-induced HIF1 activation at 30 uM incubated for 30 mins prior to 1,10-phenanthroline-challenge measured after 16 hrs by luciferase reporter assay; type: cell-based; outline: as §2
[6] = biological target: Mitochondrial complex I (NADH dehydrogenase); test: Inhibition of mitochondrial ETC complex 1 in human T47D cells assessed as inhibition of 1% O2-induced HIF1 activation incubated for 30 mins prior to 1% O2-challenge measured after 16 hrs by luciferase reporter assay; type: cell-based; outline: as §2
T47D [7] = test: Inhibition of mitochondrial ETC complex 1 in human T47D cells assessed as inhibition of oxygen consumption at 10 uM after 10 mins by Clarke-type electrode analysis; type: cell-based; outline: as §1
T47D [8] = test: Antiproliferative activity against human T47D cells at 1 to 10 uM after 48 hrs by SRB assay; type: functional, cell-based; outline: as §3

## CCCCCC/C=C\CCCCCCCCCC(=O)O[C@H](CC/C(C)=C/COc1ccc2ccc(=O)oc2c1)C(C)(C)O [R-(+)-MARMIN-6'-CIS-VACCENOATE]
T47D [1]
  inhibition: 20%
[2]
  inhibition: 20%
T47D [3]
  inhibition: -6%
MDA-MB-231
  Activity: Active
[4]
  pIC50: < 4.52
[5]
  inhibition: 20%
[6]
  pIC50: < 4.52
T47D [7]
  inhibition: 5%
T47D [8]
  Activity: Active
